Bioassay records (PubChem)
Hits are enriched below; roughly 1.3% of the tested compounds scored in any of these assays.
MDM2 E3 inh = Mdm2 E3 ligase (human) inhibition | Q00987 | cell-based MDM2 ubiquitination luciferase reporter, 2 h; 0 = plate control, 100 = twice control, blank-subtracted | signal enhancement, % at 5 µM | 210,000 compounds, 0.11% hits | AID 1230;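 active = signal enhancement of 30% or more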;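 also: luminescence tracks abundance of the self-degrading MDM2-luciferase fusion protein; higher signal means inhibition of MDM2 E3 ligase activity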
Target sequence (Q00987 whole entry, looked up, the tested form may be a part): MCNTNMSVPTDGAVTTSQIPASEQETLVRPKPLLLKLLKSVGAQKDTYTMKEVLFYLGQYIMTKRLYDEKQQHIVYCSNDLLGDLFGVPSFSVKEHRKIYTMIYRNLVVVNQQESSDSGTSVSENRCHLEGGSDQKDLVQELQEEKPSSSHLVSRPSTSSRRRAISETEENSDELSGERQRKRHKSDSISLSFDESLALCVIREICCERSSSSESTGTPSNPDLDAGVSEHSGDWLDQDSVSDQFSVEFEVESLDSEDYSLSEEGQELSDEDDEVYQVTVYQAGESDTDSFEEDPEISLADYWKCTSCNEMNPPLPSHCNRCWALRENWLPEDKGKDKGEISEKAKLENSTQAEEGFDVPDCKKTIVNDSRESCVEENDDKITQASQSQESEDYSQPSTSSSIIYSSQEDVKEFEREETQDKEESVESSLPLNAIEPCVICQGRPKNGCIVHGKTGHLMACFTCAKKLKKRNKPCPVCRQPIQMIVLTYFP
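Material: Stable MDM2–luciferase fusion reporter cells | Amount: 2000 cells seeded into each well | Dosing: One concentration, 5 µM, with 0.2% DMSO | Incubation: 4 h cell settling then 2 h compound exposure, 37 °C | Measured by: Luciferase luminescence | Read-out basis: % enhancement relative to plate controls after blank subtraction | Benchmarks: Control and blank well means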
Hsp70 activator = transcriptional activators of Hsp70; HeLa Hsp70 promoter luciferase reporter, luminescence; scaled: vehicle 0, proteasome-inhibitor control 100%; activation, % at 10 µM; 200,000 compounds, 0.04% hits; AID 1203;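 active = activation above the mean across all tested compounds plus 3 SD, cutoff set per campaign, cut at about 5.5% in these data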
S1P3 antag = S1P3 (human) receptor antagonism | Q99500 | CHO S1P3 NFAT-BLA reporter, FRET fluorescence, antagonist mode | inhibition, % at 4.98 µM | 170,000 compounds, 0.27% hits | AID 485;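 active = inhibition above the plate cutoff, the mean inhibition of test wells on that plate plus 3 SD, cut at about 28% in these data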;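 also: cells challenged with S1P at its EC80 of 0.8 µM; blue over green emission ratio from cleaved BLA substrate after 4 h stimulation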
Dynein cargo inh = dynein cargo transport inhibition; 3617.4 mouse cells, GR-EGFP nuclear translocation imaging; test concentration mostly 20 µM; stimulated with dexamethasone, 1 µM; stronger effect = lower value; z-score, hits read low; 220,000 compounds, 0.47% hits; AID 1381;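 active = plate z-score of nuclear minus cytoplasmic receptor signal below a set negative limit, without overly bright fluorescence or cell loss, cut at about -3.5 in these data, passing the limit was not always enough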;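 also: z-score of nuclear minus cytoplasmic ring GR-EGFP intensity difference per well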
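Buffer or medium: tet-free, stripped-serum medium; reagent: dexamethasone at 1.0 µM final, 30 min; incubation: 48 h induction, 1 h compound, 30 min dex at 37 °C; measured by: formaldehyde fixation, Hoechst nuclear stain, 10x automated fluorescence imaging; read-out: nuclear-to-cytoplasmic GR-EGFP distribution per well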
S1P4 ag = activates the human S1P4 receptor; activation, % at 4.98 µM; 220,000 compounds, 0.35% hits; S1P4-expressing cell line, agonist reporter assay; O95977; in the data active = activation above about 11%
S1P4 antag = antagonists of human S1P4 receptor; 220,000 compounds, 0.26% hits; O95977; S1P4-expressing cells, antagonist mode, reporter read-out; inhibition, % at 4.98 µM; in the data active = inhibition above about 29%
Dynein inh conf = dynein cargo transport inhibition, confirmation; shares compounds with Dynein cargo inh; 3617.4 GR-EGFP nuclear translocation imaging, dexamethasone-induced; calls only at 20 µM; 1,000 compounds, 69% hits; AID 463116;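 active = inhibition of receptor movement into the nucleus at or above a set limit in both runs, with normal cell brightness and cell count; inconclusive = limit reached in only one run, brightness and count normal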;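 also: dexamethasone at 1 µM final in well for 30 min; nuclear minus cytoplasmic GR-EGFP mean intensity difference in channel 2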
Numbers stand for hits; i = inactive; ? = inconclusive; nt = not tested or not shown; + = active, no number.

SMILES	MDM2 E3 inh	Hsp70 activator	S1P3 antag	Dynein cargo inh	S1P4 ag	S1P4 antag	Dynein inh conf
CCCN1C(=O)/C(=C/c2c(NCCCOC(C)C)nc3c(C)cccn3c2=O)SC1=S	i	i	nt	i	i	i	?
CC(C)Cc1cc(C(=O)N2CCC(N3CCC(C(=O)N4CCOCC4)CC3)CC2)n[nH]1	i	i	i	i	i	i	nt
CCN1CCN(C2=C(Cl)C(=O)N(Cc3ccccc3)C2=O)CC1	i	i	nt	-4.74	i	i	+
CC(=O)Nc1cccc(NC(=O)CSc2nnnn2-c2ccc3c(c2)OCO3)c1	nt	nt	i	i	i	i	nt
CS(=O)(=O)N1N=C(c2ccccc2)CC1c1ccc2c(c1)OCO2 (stereo not given)	i	i	i	i	i	i	i
Cc1ccc(C2=NN(C(=O)CCl)C(c3cccs3)C2)o1 (stereo not given)	i	i	i	-4.1	i	i	+
O=C1C=CC2C(c3ccc4c(c3)OCO4)CC1N2Cc1ccccc1 (stereo not given)	i	i	i	-3.8	i	i	+
O=C(Nc1ccccc1)C1=C(O)CC(c2ccoc2)CC1=Nc1ccccc1 (stereo not given)	i	i	i	-4.2	i	i	i
COc1ccccc1C(=O)Nc1nsc(-c2ccccc2)n1	i	nt	i	i	i	i	nt
COCC(C)NC(C(=O)Nc1ccc(C)c(Cl)c1)c1ccccc1 (stereo not given)	i	i	nt	i	i	i	nt
CC(C)c1ccc(N2C(=O)CC(NNC(=O)c3ccccc3Cl)C2=O)cc1 (stereo not given)	i	nt	i	i	i	i	nt
CN(C)/C=C/C(=O)c1cc(F)cc(C(F)(F)F)c1	i	i	i	i	i	i	nt
CCCCN1C(=O)/C(=C/C=C2\N(C)c3ccccc3C2(C)C)SC1=S	i	i	nt	i	i	i	i
Cc1ccc(S(=O)(=O)N2CCCC2)cc1[N+](=O)[O-]	i	i	i	i	i	i	nt
COC(=O)c1cc(=O)n(Cc2ccc3c(c2)OCO3)c(=Nc2ccc(F)cc2)s1	i	i	nt	i	i	i	nt
c1ccc(N2N=C(c3cccs3)CC2c2ccco2)cc1 (stereo not given)	i	i	nt	i	i	i	nt
Fc1ccccc1-c1nc(NCCCN2CCOCC2)c2ccccc2n1	i	i	i	i	i	i	nt
CCN(CC)S(=O)(=O)c1ccc2oc(C(=O)Nc3ccc(OC)cc3OC)c(C)c2c1	i	i	i	i	i	i	nt
CC(=O)c1ccc(NC(=O)CSc2nc(N)c3cc4c(nc3n2)CCCC4)cc1	i	i	i	i	i	i	nt
N#CCCN(C(=O)COc1ccc(F)cc1Br)c1ccccc1F	i	i	i	i	i	i	nt
Cn1ncc(S(=O)(=O)Cc2ccccc2)c(Cl)c1=O	i	nt	i	-5.21	i	i	+
COC(=O)C1=C(C)N(CCC2=CCCCC2)C(=O)C1	i	i	i	-4.13	i	i	i
O=C(CCl)N1N=C(c2ccco2)CC1c1cccs1 (stereo not given)	i	i	i	-4.3	i	i	+
CN(O)/C=C1\C(=O)Nc2ccccc21	nt	i	nt	i	i	i	nt
COc1ccccc1CNC(=O)c1cn(C)c2ccc(S(=O)(=O)N3CCCCC3)cc2c1=O	i	i	i	i	i	i	nt
SMILES	MDM2 E3 inh	Hsp70 activator	S1P3 antag	Dynein cargo inh	S1P4 ag	S1P4 antag	Dynein inh conf
O=C(CN1C(=O)C2C3CC(C(Br)C3Br)C2C1=O)Nc1ccc(C(=O)O)cc1 (stereo not given)	i	nt	i	i	i	i	nt
Cc1cc(C)c(C(N)=O)c(NC(=O)Nc2ccccc2Cl)n1	i	i	nt	i	i	i	nt
COC(=O)c1ccc(-n2c(C)cc(C(=O)CCl)c2C)cc1	i	i	i	-5	i	i	+
CCOc1ccc(C(=O)NCc2ccccn2)cc1	i	i	i	i	i	i	nt
Cc1cc(C)n(-c2nc(NCCN(C)C)c3c4c(sc3n2)CCCC4)n1	i	nt	i	-4.58	i	i	i
CCCn1c(SCC(=O)Nc2ccccc2Cl)n[nH]c1=O	nt	nt	i	i	i	i	nt
Cn1c(CNC(=O)c2ccco2)nnc1SCC(=O)Nc1cccc(Br)c1	i	i	nt	i	i	i	nt
Clc1nc(-c2cccnc2)nc2scc(-c3ccccc3)c12	i	i	i	i	i	i	nt
CCOC(=O)c1cc(-c2ccc(/C=C3/C(=O)NC(=O)C(C#N)=C3C)o2)ccc1Cl	i	i	nt	-3.6	i	i	+
Cc1nnc(NC(=O)c2sc3nc(-c4cccs4)cc(C(F)(F)F)c3c2N)s1	i	i	nt	i	i	i	i
CC(C)C(OC(=O)CN1C(=O)COc2ccccc21)C(=O)NC1CCCC1 (stereo not given)	i	i	i	i	i	i	nt
O=[N+]([O-])c1ccc(-c2ccc(/C=N/Nc3nc(N4CCCCC4)nc(N4CCCCC4)n3)o2)cc1	i	i	i	i	i	i	i
CCOC(=O)c1c(-c2ccc(C)o2)csc1NC(=O)CSc1nncs1	i	i	i	-4	i	i	i
CC(C)C[C@H](N)c1nnc(S(=O)(=O)Cc2cccc(F)c2)o1	i	i	i	-4.95	i	i	+
CCOC(=O)C(NC(=O)c1cccc(Cl)c1)(Nc1sc2c(c1C(N)=O)CCC2)C(F)(F)F (stereo not given)	i	i	i	-4.5	i	i	+
CCOC(=O)c1c(-c2ccc(C)o2)csc1NC(=O)CN1CCCCC1	i	i	i	-4.6	i	i	i
CCOc1ccc(-n2c(C)cc(C(=O)CCl)c2C)cc1	i	i	i	-4.8	i	i	+
CCCCN(C)C1=CC2=CC(=C(C#N)C#N)CCC2CC1 (stereo not given)	i	i	i	-8.1	i	i	+
O=c1c(Cl)c(Cl)cnn1Cc1nnc(-c2ccccc2Br)o1	i	i	i	-5.6	i	i	+
CCCCn1c(=O)[nH]c2nc3cc(N)ccc3nc2c1=O	i	i	i	i	i	i	nt
O=C(NCc1cccnc1)/C(=C\c1ccc(-c2cccc(Cl)c2)o1)S(=O)(=O)c1ccccc1	nt	i	i	-4.3	i	i	+
CC(C)CC1(C)N=C(c2ccccc2)C(=S)N1 (stereo not given)	i	i	i	i	i	i	nt
NC(=O)NCCCC(NC(=O)c1ccc(C#CC2(O)CCCCC2)cc1)C(=O)O (stereo not given)	i	i	i	i	i	i	nt
O=C(N/N=C/c1ccc(N2CCCCC2)o1)c1ccccc1	i	i	i	-3.77	i	i	i
COc1ccccc1C(=O)c1cc2ccc(O)cc2oc1=O	i	i	i	i	i	i	nt
CCN1CC=C2C(C#N)=C(N)C(C#N)(C#N)C(CCc3ccccc3)C2C1 (stereo not given)	i	i	i	i	i	i	i
CC[n+]1c(/C=C/C=C/N(C(C)=O)c2ccccc2)sc2ccccc21	i	i	nt	-3.9	i	i	+
N#C/C(=C\c1sc(N2CCOCC2)nc1-c1ccccc1)C(=O)Nc1cccc2ccccc12	i	i	i	i	i	i	?
